CHT allo act = allosteric activators of human choline transporter CHT; B-score at 10 µM; Q9GZV3; CHT-expressing cells, membrane potential dye, choline EC20; stronger effect = higher value; LV-AA mutant CHT in HEK293 cells; hit rate 0.49% among 310,000; AID 488977;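 active = initial fluorescence not abnormally high and integrated response B-score, plate-corrected, over 3 SD above library mean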
proCasp3 act = activates human procaspase-3; hit rate 0.11% among 330,000; recombinant procaspase-3 D3A, Ac-DEVD-pNA absorbance 405 nm; P42574; activation, % at 8.5 µM;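 active = activation above the mean of all tested compounds plus 3 SD, cut at about 21% in these data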;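 also: 0% = DMSO alone and 100% = DMSO wells spiked with extra 5 µM PC-3 D3A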
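assay system = Procaspase-3 D3A mutant | signal = absorbance at 405 nm, 0 and 120 min | times = 1 h preincubation plus 2 h reaction at 25 °C | repeats = single replicate | read-out = % activation between DMSO and enzyme-spiked controls | medium = Zinc-free HEPES saline buffer with Triton X-100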
CHT block = inhibits the human high affinity choline transporter; hit rate 0.86% among 310,000; CHT-expressing cells, membrane potential dye, choline response; stronger effect = lower value; Q9GZV3; B-score at 10 µM;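 active = B-score over 3 SD under the library average, and starting fluorescence ratio not unusually high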;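 also: choline stimulus applied at its EC90 after an EC20 pre-addition; B-score computed on integrated fluorescence ratio after choline addition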
procasp7 counter = activates human procaspase-7, counter-screen for procaspase-3 activators; P55210; recombinant procaspase-7, Ac-DEVD-pNA absorbance 405 nm; D23A/D198A/D206A triple mutant, cannot self-cleave; scale: DMSO 0, 5 µM enzyme 100; activation, % at 8.5 µM; hit rate 0.093% among 330,000; AID 463210;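 active = percent activation above the screen-wide mean plus 3 SD, cut at about 25% in these data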
Target sequence (P55210 whole entry D23A/D198A/D206A): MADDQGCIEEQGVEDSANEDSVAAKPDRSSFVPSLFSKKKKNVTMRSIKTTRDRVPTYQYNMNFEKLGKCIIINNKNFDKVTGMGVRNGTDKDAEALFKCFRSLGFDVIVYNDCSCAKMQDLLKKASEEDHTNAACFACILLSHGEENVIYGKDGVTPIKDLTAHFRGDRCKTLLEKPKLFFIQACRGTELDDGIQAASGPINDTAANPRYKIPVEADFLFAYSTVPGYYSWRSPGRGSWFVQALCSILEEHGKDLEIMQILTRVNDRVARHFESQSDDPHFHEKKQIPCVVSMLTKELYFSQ
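Assay system: Uncleavable procaspase-7 mutant enzyme | Input: 2 µM procaspase-7 mutant as dispensed | Timing: 1 h compound preincubation, 2 h substrate cleavage, 25 °C | Repeats: One well per compound | Control set: DMSO wells as 0%, DMSO with 5 µM added PC-7 as 100% | Technique: Epi-absorbance of released pNA at 405 nm, two timepoints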
CHT act confirm = confirmation of human choline transporter (CHT) activators; shares compounds with CHT allo act; CHT-expressing cells, membrane potential dye fluorescence (FDSS); % of choline EC20–EC90 response window; HEK293 expressing CHT LV-AA mutant; choline added at its EC20; activation, % at 10 µM; hit rate 91% among 2,500; AID 504833;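 active = primary screen active, with duplicate mean activation above negative control mean plus 3 SD, cut at about 11% in these data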
HEK293 MP dye = counter-screen for CHT activators: effect in parental HEK293 cells; shares compounds with CHT allo act; ratio readout change at 10 µM, hits read low; membrane potential dye fluorescence (FDSS); measured after EC20 choline addition; AID 623908; hit rate 62% among 2,500;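 active = duplicate-averaged ratio beyond 3 SD from buffer wells, up or down, though filed actives are nearly all decreases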
Starred values were filed as active, the others as inactive; i = inactive; x = no result shown. Compounds with a hit are over-represented: about 1.3% of the library has one in this group of screens.

SMILES	CHT allo act	proCasp3 act	CHT block	procasp7 counter	CHT act confirm	HEK293 MP dye
COCCNC(=O)[C@H]1N2C(=O)c3ccccc3C2SC1(C)C (stereo partly specified)	i	2	i	-4	x	x
O=[N+]([O-])c1ccc(/C=C/C2=NN(c3ccccc3)C(c3ccco3)C2)cc1 (stereo unspecified)	15*	-5	i	-2	51*	i
Cc1cc(=O)oc2c(C)c(OCC(=O)NC3CC(C)(C)NC(C)(C)C3)ccc12	8.2*	-7	i	9	47*	-54*
CN(C)CCCNc1c2c(nc3ccccc13)CCC2	i	-1	i	1	62*	-66*
Oc1c(Cl)cc(Cl)cc1C=Nc1ccc(N2CCOCC2)cc1	i	-4	i	3	x	x
COc1ccc2nc(C)cc(N3CCOCC3)c2c1	i	-1	i	-3	68*	-81*
COc1ccc(S(=O)(=O)NCC2CCCN(C(=O)CCSC)C2)cc1 (stereo unspecified)	i	5	i	-1	x	x
CCc1ccc2c(CN3CCC(C(=O)OC)CC3)cc(=O)oc2c1	i	-5	i	-4	x	x
CCOC(=O)c1cnc2ccc(Cl)cc2c1NCCN(C)C	i	5	i	9	27*	-39*
O=C(c1ccc(Br)c(S(=O)(=O)N2CCCCC2)c1)N1CCCCC1	i	8	i	2	x	x
COc1ccc(/C=N/Nc2ccccn2)cc1O	i	-2	i	-10	35*	-48*
Cc1cc(N2CCN(C3CCCC3)CC2)n2c(nc3ccccc32)c1C#N	7.1*	1	i	5	3	i
CCN1CCCC1CNC(=O)COc1cc(=O)n(C)c2ccccc12 (stereo unspecified)	7.2*	7	i	-7	43*	-39*
Cc1noc(C)c1NC(=O)N(C)C[C@H]1Oc2ccc(NC(=O)NC3CCCCC3)cc2C(=O)N([C@H](C)CO)C[C@@H]1C	x	7	x	15	x	x
O=c1c2ccccc2n(CC(O)CN2CCCCC2)c2ccccc12 (stereo unspecified)	6.3*	-8	i	-3	44*	-39*
CCCCC(Sc1nc(N)c(NC(=O)c2ccco2)c(=O)[nH]1)C(=O)O (stereo unspecified)	i	-3	i	-2	x	x
CC1CC(C)CN(CCCNC(=O)COc2cc(=O)n(C)c3ccccc23)C1 (stereo unspecified)	i	-10	i	-4	17*	-28*
CC(C)C[C@@H](COc1ccccc1)N1CCN(Cc2ccccc2)CCC1=O	6.3*	-5	i	2	16*	i
COc1cc2c(cc1OC)-c1cc(OCCN3CCOCC3)nc(=O)n1CC2	6.5*	-5	i	0	55*	-44*
CCSc1nnc(NC(=O)C(C(F)(F)F)C(F)(F)F)s1	i	0	i	-1	x	x
Brc1ccc(-c2nc(-c3ccncc3)no2)cc1	i	0	i	-5	x	x
Cn1c(=O)c(=O)n(C)c2cc(S(=O)(=O)N3CCC(N4CCCCC4)CC3)ccc21	10*	4	i	-4	77*	-77*
CCOC(=O)c1c(C)[nH]c(C)c1S(=O)(=O)N1CCN(c2ccc(F)cc2)CC1	i	3	i	7	x	x
Cc1ccc(CNC(N)=S)cc1	i	18	i	-11	x	x
S=c1[nH]cnc2scc(-c3ccc(Cl)cc3)c12	i	4	i	3	x	x
O=C(COc1ccccc1F)Nc1c2c(nn1-c1ccccc1)CS(=O)(=O)C2	i	1	i	0	x	x
CC(=O)c1cccc(OCc2cc(C(=O)N(C)Cc3cnccn3)no2)c1	i	4	i	5	x	x
CCOC(=O)c1nc2cc3n(c(CC(C)C)c-2c1C)CC(C)=C3C	i	0	i	-3	44*	-40*
CCOC(=O)C(C)Sc1cc(CS(=O)(=O)c2ccccc2)nc(-c2ccccc2)n1 (stereo unspecified)	7.7*	-1	i	-4	6	i

Compound activity: PubChem, several laboratories
